Test system: T cell hybridoma HH8
Test: Activation of T cell hybridoma HH8 by PT-gluten
Assay type: cell-based, mouse
Conditions: HH8 and DB4, in words
In short: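 Irradiated (8,000 rads) T2DM cells (100,000) retrovirally expressing DQ2 WT or mutant co-cultured 16-24 h with HH8 hybridoma (100,000) and titrated PT-gluten (0.06-3 μg/μl); supernatant IL-2 by mouse IL-2 ELISA. PT-gluten: gluten digested with pepsin (pH 2.0), then trypsin/chymotrypsin (pH 6), 37°C; heat-inactivated; dialysed high-molecular-weight fraction deamidated with guinea pig transglutaminase (100 ug/ml, 1mM CaCl2, 37°C, 2h).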

| Sequence | effect of DM on presentation of the epitope |
| --- | --- |
| QLQPFPQPELPYPQPQS [α-gliadin 57-73 Q65E] | suppressed by DM in endocytic compartments |
| PQPELPYPQPQL [α-II-gliadin 62-70] | DM-suppressed epitope |

Reference: article PMC3159820 (Journal of immunology (Baltimore, Md. : 1950), 2011)
